Assay outcomes as filed in PubChem BioAssay.
Hits are enriched below; roughly 5.9% of the tested compounds scored in any of these assays.
KDM4C inh: blocks human GASC-1 (KDM4C) demethylase activity; 0.15% of 96,000 active; Q9H3R0; inhibition, % at 12.5 µM; GST-KDM4C 2-372, H3K9me3 peptide, LANCE TR-FRET;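 active = mean replicate inhibition above about 25%, with at least 55% of replicates also reaching it, limit read from the data, passing the limit was not always enough; inconclusive = only one of those two conditions met; inactive = neither condition met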
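Test system – GST-tagged GASC-1 (JMJD2C) catalytic fragment, aa 2-372 · Medium – HEPES buffer, pH 7.5, plus ascorbate · Reagent – H3K9me3 peptide with Fe(II)/2OG · Compound – one test concentration per compound · Timing – 30 min reaction, 60 min detection, RT · Technique – TR-FRET with Eu antibody and ULight streptavidin, EDTA stop · Read-out basis – inhibition from TR-FRET ratio decrease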
T cruzi growth-1: T. cruzi proliferation inhibition; inhibition, % at 8.34 µM; T. cruzi beta-gal in NIH3T3, GalScreen luminescence, 90 h; 5.9% of 77,000 active;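 active = mean inhibition above about 93%, with at least 55% of replicates each passing it, limit read from the data, passing the limit was not always enough; inconclusive = only one of those two conditions holds; inactive = neither condition holds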
Pf Dd2 inh: blocks growth of Plasmodium falciparum Dd2 parasites | 2.3% of 94,000 active | activity change, % at 10 µM | P. falciparum Dd2 growth, SYBR Green, 72 h; active compounds read low; in the data active = activity change below about -80%; inconclusive = no clear call, values can overlap the other calls
IDH1 mut inh: inhibitors of human IDH1 R132H; 0.18% of 70,000 active; IDH1 R132H reductase, diaphorase/resazurin fluorescence, 60 min; inhibition, % at 10 µM; O75874; AID 624101; in the data active = inhibition above about 34%; inconclusive = no clear call, values can overlap the other calls; inactive = below about 11%;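 note: 0% = DMSO and 100% = no enzyme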
Target sequence (O75874 whole entry R132H): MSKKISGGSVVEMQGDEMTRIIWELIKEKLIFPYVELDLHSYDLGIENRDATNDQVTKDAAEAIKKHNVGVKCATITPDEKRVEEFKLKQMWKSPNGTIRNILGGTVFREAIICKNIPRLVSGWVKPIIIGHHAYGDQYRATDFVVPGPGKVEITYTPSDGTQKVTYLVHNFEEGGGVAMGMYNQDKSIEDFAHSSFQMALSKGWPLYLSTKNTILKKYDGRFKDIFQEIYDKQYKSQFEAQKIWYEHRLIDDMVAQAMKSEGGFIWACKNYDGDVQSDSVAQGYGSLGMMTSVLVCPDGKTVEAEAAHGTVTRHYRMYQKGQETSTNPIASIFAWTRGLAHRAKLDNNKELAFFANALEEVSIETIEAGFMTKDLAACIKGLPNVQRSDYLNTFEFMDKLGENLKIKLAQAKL
T cruzi growth-2: blocks T. cruzi growth in NIH3T3 host cells; T. cruzi beta-gal in NIH3T3, GalScreen luminescence, 90 h; 72% of 5,600 active; shares compounds with T cruzi growth-1; AID 651739; inhibition, % at 8.35 µM;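 active = mean replicate inhibition above about 95% and at least 55% of replicates individually reaching it, limit read from the data; inconclusive = only one of the two criteria is met; inactive = neither criterion is met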
T cruzi growth-3: inhibitors of T. cruzi proliferation. shares compounds with T cruzi growth-1. T. cruzi beta-gal in NIH3T3, GalScreen luminescence, 90 h. inhibition, % at 2.09 µM. 21% of 5,600 active;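 active = mean inhibition above about 95%, with at least 55% of replicates also reaching it, limit read from the data; inconclusive = meets just one of the two conditions; inactive = meets neither condition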;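 note: plate controls were neutral control median for no effect and positive control median for full effect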
NIH3T3 tox: NIH/3T3 (mouse) viability loss | cytotoxicity (signal decrease), % at 8.35 µM | 14% of 5,600 active | NIH/3T3 viability, CellTiter-Glo ATP luminescence, 90 h | AID 651742 | shares compounds with T cruzi growth-1;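 active = mean signal decrease across replicates above about 35% based on untreated-well scatter, with enough replicates individually passing, limit read from the data; inconclusive = no rule stated though some were filed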;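 note: 0% = median of neutral control wells and 100% = median of positive control wells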
3T3 cytotox 2: kills mouse NIH/3T3 fibroblasts; shares compounds with T cruzi growth-1; inhibition, % at 24.9 µM; 56% of 5,600 active; NIH/3T3 viability, CellTiter-Glo ATP luminescence, 90 h;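 active = mean loss of cell viability signal at or above a set limit, and enough replicates individually reaching it; inconclusive = meets only the mean limit or only the replicate share; inactive = meets neither condition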;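 note: 0% = median of neutral control wells and 100% = median of positive control wells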
* hit, by the source's call; ? = inconclusive; . = no result shown.

SMILES	KDM4C inh	T cruzi growth-1	Pf Dd2 inh	IDH1 mut inh	T cruzi growth-2	T cruzi growth-3	NIH3T3 tox	3T3 cytotox 2
C[C@H](CO)N1C[C@H](C)[C@H](CN(C)C(=O)Nc2ccc(F)cc2)OCCCC[C@H](C)Oc2ccc(NC(=O)Cc3ccccc3)cc2C1=O	-1	104*	4	.	101*	40	-21	6
CCN(C[C@@H]1[C@@H](c2ccccc2)[C@H](CO)N1C(=O)C1CC1)C(=O)NC1CCCC1	1	97*	11	.	52	31	-1	26
CS(=O)(=O)N(CC(=O)Nc1ccc(F)cc1)c1cccc(Br)c1	.	.	.	0	.	.	.	.
OC[C@@H]1[C@H](c2ccc(-c3ccccc3F)cc2)[C@@H]2CN(Cc3ccncc3)CCCCN12	4	?	12	.	107*	26	15	90*
CO[C@H]1CN(C)C(=O)c2cc(NC(=O)c3ccc(-c4ccccc4)cc3)ccc2OC[C@@H](C)NC[C@H]1C	0	.	-78	0	.	.	.	.
COc1cccc(S(=O)(=O)N[C@H]2CC[C@H](CCn3cc(-c4ccccc4OC)nn3)O[C@@H]2CO)c1	0	?	-5	0	24	-6	10	32
CN(C)CC#Cc1ccc([C@@H]2[C@@H](CO)N3CCCCN(C(=O)Nc4cc(F)ccc4F)C[C@H]23)cc1	4	100*	-4	.	?	45	8	28*
C[C@@H]1CN([C@H](C)CO)S(=O)(=O)c2ccc(-c3ccc(F)cc3)cc2O[C@H]1CN(C)C(=O)Nc1ccc(F)cc1	-1	114*	-45	.	106*	47	38*	74*
C[C@H]1CN([C@@H](C)CO)C(=O)c2cc(C#CCC3CCCC3)cnc2O[C@@H]1CN(C)Cc1ccccn1	7	104*	-56	0	101*	46	6	107*
CCS(=O)(=O)Nc1ccc2c(c1)C(=O)N(C)C[C@H](OC)[C@H](C)CN(Cc1ccccn1)[C@H](C)CO2	1	99*	32	0	-3	-18	-3	19
COc1ccc(S(=O)(=O)N(C)CC(=O)Nc2cc(Cl)c(Cl)cc2Cl)cc1Cl	.	.	.	0	.	.	.	.
COc1ccc(NC(=O)N2CC3(C2)CN(C(=O)C2CCC2)[C@@H](CO)c2c3c3ccc(OC)cc3n2C)cc1	1	.	-29	.	.	.	.	.
COc1cccc(S(=O)(=O)N(C)C[C@@H]2Oc3ncc(C#CCN(C)C)cc3C(=O)N([C@@H](C)CO)C[C@H]2C)c1	10	103*	-8	-1	96*	93	2	3
C[C@H](CO)N1C[C@H](C)[C@H](CN(C)C(=O)C2CCCCC2)Oc2cc(-c3ccc(F)cc3)ccc2S1(=O)=O	-4	119*	-30	-1	110*	71	?	100*
Cn1cnc(CCNC(=O)C[C@H]2CC[C@@H]3[C@H](COC[C@@H](O)CN3C(=O)Nc3ccc(C(F)(F)F)cc3)O2)c1	0	114*	-44	.	100*	34	31	22
CCN(CC(=O)Nc1cccc(Cl)c1)S(=O)(=O)c1ccc(Br)cc1	.	.	.	0	.	.	.	.
O=C(Nc1cc(F)ccc1F)N1CCCCN2[C@@H](CO)[C@H](c3ccc(-c4ccncc4)cc3)[C@@H]2C1	-1	69	10	.	.	.	.	.
COC(=O)c1cc(OC)c(OC)cc1NC(=O)C1c2ccccc2Oc2ccccc21	.	.	.	1	.	.	.	.
CCCC#Cc1ccc([C@@H]2[C@H](CO)N3CCCCN(CC4CC4)C[C@@H]23)cc1	1	70	-62	.	.	.	.	.
CCc1cnc(N2[C@@H](C#N)[C@@H](c3ccc(C#CCC4CCCC4)cc3)[C@@H]2CO)s1	-1	97*	-41	.	99*	111*	-6	104*
C[C@@H]1CCCCO[C@@H](CN(C)CC2CCCCC2)[C@H](C)CN([C@H](C)CO)C(=O)c2cc(NC(=O)Nc3ccc(F)cc3)ccc2O1	0	105*	-90*	2	95*	112*	21	102*
